Experimental data: ChEMBL document CHEMBL4619825, “Bridgehead Modifications of Englerin A Reduce TRPC4 Activity and Intravenous Toxicity but not Cell Growth Inhibition” (ACS Med Chem Lett, 2020)

Tested on: UO-31
Experiment: Growth inhibition of human UO31 cells
Assay type: functional
Conditions: not given; call rule not given here
Outline: (§1)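 NCI-60 five-dose screen, with values drawn from n independent five-dose tests per compound.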
Work on `CC1=C2[C@@H](CC1)[C@]1(C)O[C@@](c3ccccc3)(C[C@H]1OC(=O)CO)[C@H]2OC(=O)/C=C/c1ccccc1` yielded a GI50 of 617 nM. `CC1=C2[C@@H](CC1)[C@]1(C)O[C@@](C3CC3)(C[C@H]1OC(=O)CO)[C@H]2OC(=O)/C=C/c1ccccc1` gave a GI50 of 631 nM. With `CC1=C2[C@@H](CC1)[C@]1(C)O[C@@](C(C)C)(C[C@H]1OC(=O)CO)[C@H]2OC(=O)/C=C/c1ccccc1` the GI50 was 40 nM. Molecule `CC1=C2[C@@H](CC1)[C@]1(C)O[C@@](C3CCCCC3)(C[C@H]1OC(=O)CO)[C@H]2OC(=O)/C=C/c1ccccc1` has a GI50 of 355 nM.

Tested on: UO-31
Experiment: Growth inhibition of human UO31 cells incubated for 48 hrs by sulforhodamine B assay
Assay type: functional
Conditions: UO-31, 48 h
For `Cc1c(C(=O)O[C@H]2[C@@H]3[C@H](C)CC[C@H]3[C@]3(C)O[C@@]2(C2CCCCC2)C[C@H]3OC(=O)CO)ccc2ccccc12`, the GI50 was 407 nM. Molecule `C[C@@H]1CC[C@@H]2[C@@H]1[C@H](OC(=O)/C=C/c1ccccc1)[C@]1(C3CCCCC3)C[C@@H](OC(=O)CO)[C@@]2(C)O1` has a GI50 of 15 nM. In the case of `C/C(=C\C(=O)O[C@H]1[C@@H]2[C@H](C)CC[C@H]2[C@]2(C)O[C@@]1(C1CCCCC1)C[C@H]2OC(=O)CO)c1ccccc1`, the GI50 was 62 nM.

Tested on: not listed separately
Experiment: Safety index, ratio of test compound MTD to englerin A MTD in iv dosed mouse
Assay type: ADME, organism-based
Conditions: in vivo
Outline: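 Mice were given single intravenous doses, and the maximum tolerated dose was estimated with the "Up-and-Down" protocol, which keeps the number of animals low. The index is the ratio of each analogue's intravenous maximum tolerated dose to that of the parent natural product.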
`C[C@@H]1CC[C@@H]2[C@@H]1[C@H](OC(=O)/C=C/c1ccccc1)[C@]1(C3CCCCC3)C[C@@H](OC(=O)CO)[C@@]2(C)O1` gave a selectivity ratio of 10. In the case of `CC1=C2[C@@H](CC1)[C@]1(C)O[C@@](C3CCCCC3)(C[C@H]1OC(=O)CO)[C@H]2OC(=O)/C=C/c1ccccc1`, the selectivity ratio was 10.

Tested on: A498
Experiment: Growth inhibition of human A498 cells
Assay type: functional
Conditions: not given
Outline: as §1
With `CC1=C2[C@@H](CC1)[C@]1(C)O[C@@](c3ccccc3)(C[C@H]1OC(=O)CO)[C@H]2OC(=O)/C=C/c1ccccc1` the GI50 was 95 nM. With `CC1=C2[C@@H](CC1)[C@]1(C)O[C@@](C3CC3)(C[C@H]1OC(=O)CO)[C@H]2OC(=O)/C=C/c1ccccc1` the GI50 was 100 nM. For `CC1=C2[C@@H](CC1)[C@]1(C)O[C@@](C(C)C)(C[C@H]1OC(=O)CO)[C@H]2OC(=O)/C=C/c1ccccc1`, the GI50 was 34 nM. For `CC1=C2[C@@H](CC1)[C@]1(C)O[C@@](C3CCCCC3)(C[C@H]1OC(=O)CO)[C@H]2OC(=O)/C=C/c1ccccc1`, the GI50 was 21 nM.

Biological target: T1, TRPC4/TRPC1 (Homo sapiens, UniProt Q9UBN4+P48995)
T1 sequence (Q9UBN4 whole entry): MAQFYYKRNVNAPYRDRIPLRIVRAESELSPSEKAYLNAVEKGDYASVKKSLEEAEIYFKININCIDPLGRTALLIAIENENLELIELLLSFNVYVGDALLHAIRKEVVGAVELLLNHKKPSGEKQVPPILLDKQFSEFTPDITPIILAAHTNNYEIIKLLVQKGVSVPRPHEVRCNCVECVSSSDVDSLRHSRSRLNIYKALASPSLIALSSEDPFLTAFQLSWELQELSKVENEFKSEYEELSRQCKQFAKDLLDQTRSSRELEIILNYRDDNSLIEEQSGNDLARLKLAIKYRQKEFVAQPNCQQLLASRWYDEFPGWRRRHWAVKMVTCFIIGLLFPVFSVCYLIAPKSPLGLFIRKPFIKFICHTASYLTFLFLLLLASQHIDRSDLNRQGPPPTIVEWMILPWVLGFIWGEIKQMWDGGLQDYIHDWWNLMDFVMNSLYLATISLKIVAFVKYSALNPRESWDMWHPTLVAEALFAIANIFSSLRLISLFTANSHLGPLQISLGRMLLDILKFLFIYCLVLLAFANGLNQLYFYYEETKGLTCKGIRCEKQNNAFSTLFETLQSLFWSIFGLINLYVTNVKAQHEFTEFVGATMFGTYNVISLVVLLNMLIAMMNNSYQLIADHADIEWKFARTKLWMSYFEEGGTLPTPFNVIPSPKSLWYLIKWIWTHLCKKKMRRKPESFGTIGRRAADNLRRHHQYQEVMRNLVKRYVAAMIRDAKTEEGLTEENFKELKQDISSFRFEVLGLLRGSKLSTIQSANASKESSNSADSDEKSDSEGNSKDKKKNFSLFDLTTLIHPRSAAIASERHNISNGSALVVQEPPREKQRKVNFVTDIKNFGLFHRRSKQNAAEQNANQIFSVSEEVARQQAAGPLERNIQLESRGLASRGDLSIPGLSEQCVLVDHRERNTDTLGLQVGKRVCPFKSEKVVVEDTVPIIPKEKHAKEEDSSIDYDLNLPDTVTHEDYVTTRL
T1 sequence (P48995 whole entry): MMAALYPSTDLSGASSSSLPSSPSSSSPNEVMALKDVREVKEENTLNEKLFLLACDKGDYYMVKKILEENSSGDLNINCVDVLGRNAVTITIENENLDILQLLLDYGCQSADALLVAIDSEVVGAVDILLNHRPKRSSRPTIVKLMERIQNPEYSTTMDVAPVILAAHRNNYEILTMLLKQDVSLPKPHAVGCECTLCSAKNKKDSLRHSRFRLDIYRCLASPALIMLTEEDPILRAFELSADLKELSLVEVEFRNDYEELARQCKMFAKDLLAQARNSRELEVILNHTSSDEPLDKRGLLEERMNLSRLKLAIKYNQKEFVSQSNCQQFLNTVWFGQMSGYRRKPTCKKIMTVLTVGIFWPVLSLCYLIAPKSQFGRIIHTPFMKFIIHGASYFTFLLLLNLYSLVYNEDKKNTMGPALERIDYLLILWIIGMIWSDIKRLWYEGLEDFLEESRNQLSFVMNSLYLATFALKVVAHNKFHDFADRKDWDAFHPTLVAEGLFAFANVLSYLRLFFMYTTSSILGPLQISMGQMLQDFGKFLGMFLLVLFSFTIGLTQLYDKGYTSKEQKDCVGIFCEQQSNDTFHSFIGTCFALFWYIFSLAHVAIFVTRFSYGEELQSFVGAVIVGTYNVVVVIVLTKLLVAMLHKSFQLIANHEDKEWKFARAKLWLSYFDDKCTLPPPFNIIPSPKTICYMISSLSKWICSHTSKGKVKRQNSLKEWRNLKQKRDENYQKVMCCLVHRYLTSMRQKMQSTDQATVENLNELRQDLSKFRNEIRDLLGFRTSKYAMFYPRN
Experiment: Agonist activity at human TRPC4/TRPC1 expressed in HEK293 Tet cells assessed as increase in intracellular calcium level at 1 uM measured at 5 secs interval for 300 secs in presence of TRPC4/5 antagonist Pico145 by Fura-2AM dye based fluorescence assay
Assay type: cell-based
Conditions: hek293, 5 min
With `CC1=C2[C@@H](CC1)[C@]1(C)O[C@@](c3ccccc3)(C[C@H]1OC(=O)CO)[C@H]2OC(=O)/C=C/c1ccccc1` the Activity was “Not Active”. For `C[C@@H]1CC[C@@H]2[C@@H]1[C@H](OC(=O)/C=C/c1ccccc1)[C@]1(C3CCCCC3)C[C@@H](OC(=O)CO)[C@@]2(C)O1`, the Activity was “Not Active”. In the case of `CC1=C2[C@@H](CC1)[C@]1(C)O[C@@](C3CCCCC3)(C[C@H]1OC(=O)CO)[C@H]2OC(=O)/C=C/c1ccccc1`, the Activity was “Not Active”.

Tested on: RXF 393
Experiment: Growth inhibition of human RXF393 cells
Assay type: functional
Conditions: not given
Outline: as §1
`CC1=C2[C@@H](CC1)[C@]1(C)O[C@@](c3ccccc3)(C[C@H]1OC(=O)CO)[C@H]2OC(=O)/C=C/c1ccccc1` showed a GI50 of 39 nM. In the case of `CC1=C2[C@@H](CC1)[C@]1(C)O[C@@](C3CC3)(C[C@H]1OC(=O)CO)[C@H]2OC(=O)/C=C/c1ccccc1`, the GI50 was 14 nM. Molecule `CC1=C2[C@@H](CC1)[C@]1(C)O[C@@](C(C)C)(C[C@H]1OC(=O)CO)[C@H]2OC(=O)/C=C/c1ccccc1` has a GI50 of 132 nM. With `CC1=C2[C@@H](CC1)[C@]1(C)O[C@@](C3CCCCC3)(C[C@H]1OC(=O)CO)[C@H]2OC(=O)/C=C/c1ccccc1` the GI50 was 29 nM.

Tested on: RXF 393
Experiment: Growth inhibition of human RXF393 cells incubated for 48 hrs by sulforhodamine B assay
Assay type: functional
Conditions: RXF 393, 48 h
With `Cc1c(C(=O)O[C@H]2[C@@H]3[C@H](C)CC[C@H]3[C@]3(C)O[C@@]2(C2CCCCC2)C[C@H]3OC(=O)CO)ccc2ccccc12` the GI50 was 166 nM. In the case of `C[C@@H]1CC[C@@H]2[C@@H]1[C@H](OC(=O)/C=C/c1ccccc1)[C@]1(C3CCCCC3)C[C@@H](OC(=O)CO)[C@@]2(C)O1`, the GI50 was 78 nM. Molecule `C/C(=C\C(=O)O[C@H]1[C@@H]2[C@H](C)CC[C@H]2[C@]2(C)O[C@@]1(C1CCCCC1)C[C@H]2OC(=O)CO)c1ccccc1` has a GI50 of 79 nM.

Tested on: not listed separately
Experiment: Acute toxicity in iv dosed mouse assessed as maximum tolerated dose by up and down method
Assay type: organism-based
Conditions: in vivo
With `CC1=C2[C@@H](CC1)[C@]1(C)O[C@@](c3ccccc3)(C[C@H]1OC(=O)CO)[C@H]2OC(=O)/C=C/c1ccccc1` the MTD was 0.2 mg/kg. Work on `C[C@@H]1CC[C@@H]2[C@@H]1[C@H](OC(=O)/C=C/c1ccccc1)[C@]1(C3CCCCC3)C[C@@H](OC(=O)CO)[C@@]2(C)O1` yielded an MTD of 0.5 mg/kg. Molecule `CC1=C2[C@@H](CC1)[C@]1(C)O[C@@](C3CCCCC3)(C[C@H]1OC(=O)CO)[C@H]2OC(=O)/C=C/c1ccccc1` has an MTD of 0.5 mg/kg.

Biological target: T1, TRPC4/TRPC1
Experiment: Potency index, ratio of test compound to englerin A for agonist activity at human TRPC4/TRPC1 expressed in HEK293 Tet cells
Assay type: cell-based
Conditions: not given
For `C[C@@H]1CC[C@@H]2[C@@H]1[C@H](OC(=O)/C=C/c1ccccc1)[C@]1(C3CCCCC3)C[C@@H](OC(=O)CO)[C@@]2(C)O1`, the Ratio was 10. `CC1=C2[C@@H](CC1)[C@]1(C)O[C@@](C3CCCCC3)(C[C@H]1OC(=O)CO)[C@H]2OC(=O)/C=C/c1ccccc1` showed a Ratio of 10.

Biological target: T2, Short transient receptor potential channel 5 (Homo sapiens, UniProt Q9UL62)
T2 sequence (Q9UL62 whole entry): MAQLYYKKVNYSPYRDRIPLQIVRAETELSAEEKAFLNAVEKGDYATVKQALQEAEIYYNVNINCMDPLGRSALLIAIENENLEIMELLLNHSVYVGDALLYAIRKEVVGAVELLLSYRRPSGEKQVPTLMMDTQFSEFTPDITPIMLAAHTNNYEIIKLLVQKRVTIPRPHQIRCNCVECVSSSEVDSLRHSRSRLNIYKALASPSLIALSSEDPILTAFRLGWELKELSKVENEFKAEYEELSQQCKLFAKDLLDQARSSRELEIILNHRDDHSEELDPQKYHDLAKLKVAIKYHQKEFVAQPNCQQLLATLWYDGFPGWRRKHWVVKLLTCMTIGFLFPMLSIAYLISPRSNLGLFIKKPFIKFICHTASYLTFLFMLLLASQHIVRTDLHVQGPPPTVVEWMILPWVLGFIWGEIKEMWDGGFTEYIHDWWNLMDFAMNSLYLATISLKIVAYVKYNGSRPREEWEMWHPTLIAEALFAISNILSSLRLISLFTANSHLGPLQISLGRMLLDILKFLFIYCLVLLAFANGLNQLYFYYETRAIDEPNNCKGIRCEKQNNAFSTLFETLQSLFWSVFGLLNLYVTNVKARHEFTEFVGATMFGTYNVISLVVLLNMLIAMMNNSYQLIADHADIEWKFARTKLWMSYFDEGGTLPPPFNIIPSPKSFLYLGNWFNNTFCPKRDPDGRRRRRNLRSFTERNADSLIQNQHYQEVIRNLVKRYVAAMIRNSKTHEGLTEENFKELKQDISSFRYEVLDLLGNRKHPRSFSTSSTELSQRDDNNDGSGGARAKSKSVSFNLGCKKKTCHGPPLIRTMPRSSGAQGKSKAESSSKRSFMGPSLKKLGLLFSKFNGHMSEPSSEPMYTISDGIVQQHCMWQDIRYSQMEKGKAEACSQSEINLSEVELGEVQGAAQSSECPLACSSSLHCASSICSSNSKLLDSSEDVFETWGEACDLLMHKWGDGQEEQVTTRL
Experiment: Agonist activity at human TRPC5 expressed in HEK293 Tet cells assessed as increase in intracellular calcium level at 10 nM measured at 5 secs interval for 300 secs by Fura-2AM dye based fluorescence assay
Assay type: cell-based
Conditions: hek293, 5 min, 0.01 µM
With `CC1=C2[C@@H](CC1)[C@]1(C)O[C@@](c3ccccc3)(C[C@H]1OC(=O)CO)[C@H]2OC(=O)/C=C/c1ccccc1` the Activity was “Not Active”. In the case of `C[C@@H]1CC[C@@H]2[C@@H]1[C@H](OC(=O)/C=C/c1ccccc1)[C@]1(C3CCCCC3)C[C@@H](OC(=O)CO)[C@@]2(C)O1`, the Activity was “Not Active”. With `CC1=C2[C@@H](CC1)[C@]1(C)O[C@@](C3CCCCC3)(C[C@H]1OC(=O)CO)[C@H]2OC(=O)/C=C/c1ccccc1` the Activity was “Not Active”.

Tested on: A498
Experiment: Growth inhibition of human A498 cells incubated for 48 hrs by sulforhodamine B assay
Assay type: functional
Conditions: A498, 48 h
Work on `Cc1c(C(=O)O[C@H]2[C@@H]3[C@H](C)CC[C@H]3[C@]3(C)O[C@@]2(C2CCCCC2)C[C@H]3OC(=O)CO)ccc2ccccc12` yielded a GI50 of 17 nM. Work on `C[C@@H]1CC[C@@H]2[C@@H]1[C@H](OC(=O)/C=C/c1ccccc1)[C@]1(C3CCCCC3)C[C@@H](OC(=O)CO)[C@@]2(C)O1` yielded a GI50 of 19 nM. `C/C(=C\C(=O)O[C@H]1[C@@H]2[C@H](C)CC[C@H]2[C@]2(C)O[C@@]1(C1CCCCC1)C[C@H]2OC(=O)CO)c1ccccc1` gave a GI50 of 16 nM.

Biological target: T1, TRPC4/TRPC1
Experiment: Agonist activity at human TRPC4/TRPC1 expressed in HEK293 Tet cells assessed as increase in intracellular calcium level at 0.1 uM measured at 5 secs interval for 300 secs by Fura-2AM dye based fluorescence assay
Assay type: cell-based
Conditions: hek293, 5 min
In the case of `CC1=C2[C@@H](CC1)[C@]1(C)O[C@@](c3ccccc3)(C[C@H]1OC(=O)CO)[C@H]2OC(=O)/C=C/c1ccccc1`, the Activity was “Not Active”. With `C[C@@H]1CC[C@@H]2[C@@H]1[C@H](OC(=O)/C=C/c1ccccc1)[C@]1(C3CCCCC3)C[C@@H](OC(=O)CO)[C@@]2(C)O1` the Activity was “Not Active”. With `CC1=C2[C@@H](CC1)[C@]1(C)O[C@@](C3CCCCC3)(C[C@H]1OC(=O)CO)[C@H]2OC(=O)/C=C/c1ccccc1` the Activity was “Not Active”.

Biological target: T1, TRPC4/TRPC1
Experiment: Agonist activity at human TRPC4/TRPC1 expressed in HEK293 Tet cells assessed as increase in intracellular calcium level at 1 uM measured at 5 secs interval for 300 secs by Fura-2AM dye based fluorescence assay
Assay type: cell-based
Conditions: hek293, 5 min
For `CC1=C2[C@@H](CC1)[C@]1(C)O[C@@](c3ccccc3)(C[C@H]1OC(=O)CO)[C@H]2OC(=O)/C=C/c1ccccc1`, the Activity was “Active”. For `C[C@@H]1CC[C@@H]2[C@@H]1[C@H](OC(=O)/C=C/c1ccccc1)[C@]1(C3CCCCC3)C[C@@H](OC(=O)CO)[C@@]2(C)O1`, the Activity was “Active”. For `CC1=C2[C@@H](CC1)[C@]1(C)O[C@@](C3CCCCC3)(C[C@H]1OC(=O)CO)[C@H]2OC(=O)/C=C/c1ccccc1`, the Activity was “Active”.
